Assay results published in the RNAGym collection of RNA variant scans (doi:10.1126/science.aae0568).
Fewer inactive variants are shown than the library holds.

B1: tRNA (parent)
chain: GUUCCGUUGGCGUAAUGGUAACGCGUCUCCCUCCUAAGGAGAAGACUGCGGGUUCGAGUCCCGUACGGAACG

Variants of: B1
Test: yeast fitness relative to wild type (ratio to wild type); higher = fitter; tRNA-Arg(CCU), competitive growth, 37 C, YPD
Summary of the method: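 The tRNA-Arg(CCU) gene variants were made by chemical synthesis with a 3% per-site mutation rate at 69 sites and inserted at the native genomic locus of Saccharomyces cerevisiae. After pooling, the strains were competed in YPD at 37°C for 24 hours in six parallel replicates. Gene amplicons from the start population and each end population were read by 100-nucleotide paired-end sequencing, and Darwinian fitness relative to wild type was taken from genotype frequency changes. Genotypes needed ≥ 100 starting reads, and estimates < 0.5 were set to 0.5.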

Q: With G9A U28A A45G as the variant, how does the yeast fitness read?
A: 0.645

Q: With G17C C22A U32C as the variant, how does the yeast fitness read?
A: 0.553

Q: With C11U A21U G39C C55U as the variant, how does the yeast fitness read?
A: ≤ 0.5

Q: Which yeast fitness does the source give for A21U C34G here?
A: 0.597

Q: Which yeast fitness does the source give for U32C C55U A69C here?
A: 0.63

Q: With U7C G67U as the variant, how does the yeast fitness read?
A: 0.847

Q: For A21C G23U C62U A65G, which yeast fitness is on record?
A: ≤ 0.5

Q: Which yeast fitness does the source give for C5G A20G C55G here?
A: 0.538

Q: With C31U G67C as the variant, how does the yeast fitness read?
A: 0.902

Q: For G6A G48C G63C, which yeast fitness is on record?
A: 0.667

Q: Which yeast fitness does the source give for G12C C27G C30G here?
A: ≤ 0.5

Q: With C24G A37C A57U as the variant, how does the yeast fitness read?
A: ≤ 0.5

Q: Which yeast fitness does the source give for G12A C30G U59A here?
A: ≤ 0.5

Q: Which yeast fitness does the source give for G41A G67C here?
A: 0.775

Q: With A20U C33A G44A C62U as the variant, how does the yeast fitness read?
A: ≤ 0.5

Q: Which yeast fitness does the source give for A15U U19A A20G G41A C60G A65G here?
A: ≤ 0.5

Q: With G25A A43C A70C as the variant, how does the yeast fitness read?
A: 0.824

Q: Which yeast fitness does the source give for C22A A42U G44A C62U here?
A: ≤ 0.5

Q: Which yeast fitness does the source give for C30U G44A C46A here?
A: 0.637

Q: For U32G U35A G38C C46G, which yeast fitness is on record?
A: ≤ 0.5

Q: For A36G A45C G52C A69C, which yeast fitness is on record?
A: 0.54

Q: With C24U C60A C66G as the variant, how does the yeast fitness read?
A: 0.606

Q: For C4A G41A A45U G58U C60A, which yeast fitness is on record?
A: ≤ 0.5

Q: For C5G C11U A14G G25C C29G, which yeast fitness is on record?
A: ≤ 0.5

Q: For U2G U16C, which yeast fitness is on record?
A: 0.969

Q: With C4U A37G G39C A65G as the variant, how does the yeast fitness read?
A: ≤ 0.5

Q: For U13C G17A A43U, which yeast fitness is on record?
A: 0.523

Q: For C27U C30U A42C G58C, which yeast fitness is on record?
A: ≤ 0.5

Q: With C4G C55U C61A as the variant, how does the yeast fitness read?
A: ≤ 0.5

Q: With C33U A43C as the variant, how does the yeast fitness read?
A: 0.656

Q: For U2C C33U A42C U64C A70G, which yeast fitness is on record?
A: ≤ 0.5

Q: Which yeast fitness does the source give for U7A C60G A70C here?
A: ≤ 0.5

Q: Which yeast fitness does the source give for C11A G41A A45U C55A here?
A: ≤ 0.5

Q: For A36U C46A C62G, which yeast fitness is on record?
A: ≤ 0.5

Q: With G10C C55U G56C as the variant, how does the yeast fitness read?
A: ≤ 0.5

Q: Which yeast fitness does the source give for A14C A21G here?
A: 0.713

Q: For U16G U32C, which yeast fitness is on record?
A: 0.915

Q: Which yeast fitness does the source give for G51C C61U here?
A: 0.604

Q: Which yeast fitness does the source give for C4U C5G U28C G67C here?
A: 0.909

Q: Which yeast fitness does the source give for C5G C11A A20C C22G C30U C31G C61A G67A here?
A: ≤ 0.5

Q: For U2G C33G C62U A65U, which yeast fitness is on record?
A: ≤ 0.5

Q: Which yeast fitness does the source give for C4U C30A U59C A69C here?
A: 0.568

Q: Which yeast fitness does the source give for U7A G25C C27G C31U A45U U64C here?
A: ≤ 0.5

Q: With C11G A36C as the variant, how does the yeast fitness read?
A: ≤ 0.5

Q: For C34A A42U G68A, which yeast fitness is on record?
A: ≤ 0.5

Q: For U13A A15G U47A U64G, which yeast fitness is on record?
A: ≤ 0.5

Q: Which yeast fitness does the source give for C5A U8C here?
A: 0.929

Q: With C27A A37C G44A U53G as the variant, how does the yeast fitness read?
A: ≤ 0.5

Q: For G12C G41C C60G, which yeast fitness is on record?
A: ≤ 0.5

Q: With G18C A69U as the variant, how does the yeast fitness read?
A: 0.695

Q: With C30G A36G A57U as the variant, how does the yeast fitness read?
A: ≤ 0.5

Q: For G12C A20C C31G U64A, which yeast fitness is on record?
A: ≤ 0.5

Q: Which yeast fitness does the source give for C11G G17C A40G here?
A: ≤ 0.5

Q: Which yeast fitness does the source give for C31U A57C here?
A: 0.574

Q: With U7G A42C G44C A65C as the variant, how does the yeast fitness read?
A: 1.08

Q: Which yeast fitness does the source give for U3A C4U G67C here?
A: 0.624

Q: For C31G C33U C61U, which yeast fitness is on record?
A: ≤ 0.5

Q: Which yeast fitness does the source give for U16A G67U here?
A: 0.85

Q: For U8A U59C, which yeast fitness is on record?
A: 0.748

Q: For G17A A45G, which yeast fitness is on record?
A: 0.875

Q: With C4A G17C G23C as the variant, how does the yeast fitness read?
A: ≤ 0.5

Q: With A21G G23C C31U C34G A43G A45C A57U as the variant, how does the yeast fitness read?
A: 0.574

Q: With G50C G52A as the variant, how does the yeast fitness read?
A: 0.607

Q: Which yeast fitness does the source give for U3A C4U U7A G12A C30G here?
A: ≤ 0.5

Q: For C11U G52C, which yeast fitness is on record?
A: 0.707

Q: For U2A C33U C34U G38A G51A C55A A65U, which yeast fitness is on record?
A: ≤ 0.5

Q: With A21U G23C C49U as the variant, how does the yeast fitness read?
A: ≤ 0.5

Q: For A21U G23C A36U, which yeast fitness is on record?
A: ≤ 0.5

Q: For G9A C22U, which yeast fitness is on record?
A: 1.04

Q: Which yeast fitness does the source give for G10C C34G G67U here?
A: 0.584

Q: With U19A C66U as the variant, how does the yeast fitness read?
A: 0.996

Q: With G9A C31U A40G G52C A65G A69G as the variant, how does the yeast fitness read?
A: ≤ 0.5

Q: With G38A A40C G56A C66U A70C as the variant, how does the yeast fitness read?
A: ≤ 0.5

Q: Which yeast fitness does the source give for C27G C29U C49U A70U here?
A: ≤ 0.5

Q: Which yeast fitness does the source give for U3G U8C A15G C24G G50A C55U here?
A: ≤ 0.5

Q: For C11U C24G C61A G67A, which yeast fitness is on record?
A: ≤ 0.5

Q: With C31A U32C U53C C60G as the variant, how does the yeast fitness read?
A: ≤ 0.5

Q: Which yeast fitness does the source give for U2C U7G U32A U59A here?
A: 0.501

Q: Which yeast fitness does the source give for U28C C61G here?
A: 0.583

Q: For C4U G12C C30G A36C, which yeast fitness is on record?
A: ≤ 0.5

Q: For C4A U26C A37G G67C, which yeast fitness is on record?
A: ≤ 0.5

Q: Which yeast fitness does the source give for C11A A57C here?
A: 0.675

Q: With A43U A70U as the variant, how does the yeast fitness read?
A: 1.06
